High-throughput results from PubChem BioAssay.
EBNA-1 inh: blocks EBNA-1 binding to DNA | AID 1950 | 0.34% of 300,000 active | inhibition, % at 14.8 µM | EBNA-1 DNA binding, fluorescence polarization; in the data active = inhibition above about 28%
NS3 helicase inh: HCV NS3 helicase inhibition; NS3 helicase DNA unwinding, Cy5 molecular beacon fluorescence; inhibition, % at 10.9 µM; 0.56% of 290,000 active; AID 1800;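 active = inhibition above the mean of all tested compounds plus 3 SD, set per campaign, cut at about 35% in these data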;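 also: 0% = DMSO wells and 100% = thioflavine S control wells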
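System: Hepatitis C virus NS3 helicase domain fragment enzyme | Reagent: Annealed dual-labelled DNA beacon duplex, ATP-started | Compound dosing: 10.9 µM single point, 0.8% DMSO | Incubation: 1 h reaction at 25 °C, ATP-initiated | Technique: Cy5 fluorescence | Evaluation: Percent inhibition from t60/t0 fluorescence ratio | Benchmarks: Low DMSO, high thioflavine S at 110 µM | Replication: Singlicate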
HCV core dimer: HCV core protein dimerization inhibition. TR-FRET GST/Flag-core106 dimerization, 1536-well. inhibition, % at 5 µM. 0.33% of 300,000 active;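 active = inhibition above the mean of all tested compounds plus 3 SD, set per screening campaign, cut at about 45% in these data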
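Assay system: Tagged HCV core106 pair (GST and Flag) | Buffer or medium: KF-containing HEPES buffer, pH 7.45, DTT, CHAPS, BSA | Also added: Eu donor and XL665 acceptor anti-tag antibodies | Dosing: One concentration, 5 µM, in 0.5% DMSO | Timing: 4 h at 22.5 °C | Technique: TR-FRET 671 and 617 nm emission | Repeats: Singlicate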
ZTA DNA inh: counter-screen for EBNA-1 inhibitors: inhibitors of Epstein-Barr virus ZTA. ZTA-DNA binding, fluorescence polarization. inhibition, % at 11 µM. 0.15% of 320,000 active. AID 2234; in the data active = inhibition above about 33%
Target sequence (P03206 whole entry, looked up): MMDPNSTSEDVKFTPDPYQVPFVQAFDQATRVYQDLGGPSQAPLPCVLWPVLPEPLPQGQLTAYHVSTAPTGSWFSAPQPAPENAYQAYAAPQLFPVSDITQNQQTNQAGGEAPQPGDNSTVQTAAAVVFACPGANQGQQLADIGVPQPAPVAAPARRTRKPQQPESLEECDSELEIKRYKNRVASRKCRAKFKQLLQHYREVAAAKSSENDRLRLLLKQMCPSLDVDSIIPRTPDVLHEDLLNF
PfM18AAP inh: PfM18AAP enzyme inhibition | recombinant PfM18AAP, H-Glu-NHMec fluorogenic cleavage | inhibition, % at 7.35 µM | 1.2% of 290,000 active | AID 1822;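 active = inhibition above the campaign mean inhibition over all tested compounds plus 3 SD, cut at about 28% in these data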;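 also: 0% = plate median of test compound wells and 100% = 2 mM ZnCl2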
ALR H2O2 inh: blocks human ALR sulfhydryl oxidase activity; purified ALR, DTT oxidation, H2O2 HRP-luminol luminescence; inhibition, % (test concentration not listed); 3.8% of 290,000 active; AID 485317;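 active = mean replicate inhibition above about 79%, with every replicate also reaching it, limit read from the data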
Target sequence (P55789 whole entry, looked up): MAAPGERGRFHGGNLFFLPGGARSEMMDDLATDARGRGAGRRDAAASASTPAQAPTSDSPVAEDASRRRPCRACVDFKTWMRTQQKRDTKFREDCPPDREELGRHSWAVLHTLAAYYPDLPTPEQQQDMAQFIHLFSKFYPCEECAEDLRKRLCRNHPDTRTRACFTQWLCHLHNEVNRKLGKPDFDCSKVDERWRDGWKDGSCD
NS3 helicase cf: HCV NS3 helicase inhibition, confirmation assay; shares compounds with NS3 helicase inh; NS3 helicase DNA unwinding, Cy5 molecular beacon fluorescence; inhibition, % at 10.9 µM; 31% of 1,600 active; AID 1943;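 active = inhibition above the mean of all tested compounds plus 3 SD, cutoff set per campaign, cut at about 36% in these data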
DNA FID counter: counter-screen for HCV NS3 helicase inhibitors: DNA intercalator displacement. 4% of 1,600 active. DNA fluorescent intercalator displacement, fluorescence. inhibition, % at 7.9 µM. shares compounds with NS3 helicase inh; in the data active = inhibition above about 37%;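 also: 0% = vehicle and 100% = reference compound; higher means more displacement of ethidium bromide from the DNA hairpin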
FID counter DR: DNA intercalator displacement in dose response; shares compounds with NS3 helicase inh; fluorescent intercalator displacement from DNA, fluorescence; IC50, µM; 120 tested, under 10 active; call rule not given here
* = called active by the depositor; ? = inconclusive; / = no result shown. Shown are actives, neighbours in structure and some others; about 5.2% of the full set was active somewhere.

SMILES | EBNA-1 inh | NS3 helicase inh | HCV core dimer | ZTA DNA inh | PfM18AAP inh | ALR H2O2 inh | NS3 helicase cf | DNA FID counter | others
O=C(NCCN1CCOCC1)/C(=C/c1ccc(Cl)cc1)NC(=O)c1ccccc1 | -8.6 | 0.4 | 12.4 | -0.3 | 2.5 | -16.2 | / | /
COc1ccccc1/C=C(/C#N)C(=O)O | / | 10.6 | / | / | 4.7 | 3.6 | / | /
COc1ccccc1NC(=O)c1ccccc1Nc1ccccc1 | -6.6 | -9.7 | 3.2 | 2.2 | 0.0 | -0.3 | / | /
O=C(COC(=O)c1c2c(nc3ccccc13)/C(=C/c1ccco1)CC2)NC1CCCC1 | / | 36.2* | / | / | 13.4 | / | 95.7* | 15.0 | FID counter DR=>79.4
Cc1ccc(Cn2cc(CCC(=O)O)c3ccccc32)cc1 | 3.4 | 48.6* | -33.2 | -2.2 | 1.2 | 25.9 | 12.1 | -21.1
CCCOc1ccc2ccccc2c1/C=C1\SC(=O)NC1=O | -13.7 | 36.4* | 9.8 | 4.7 | -12.0 | 49.8 | 30.3 | -21.0
COc1cc(/C=C(/C#N)C(=O)Nc2ccccc2)ccc1OCc1ccc(C(=O)O)cc1 | -2.1 | 18.9 | 19.2 | -13.5 | 2.2 | -5.5 | / | /
Cc1cc2cc(C(c3nnnn3Cc3ccco3)N3CCc4ccccc4C3)c(=O)[nH]c2cc1C (centres undefined) | -6.7 | 39.0* | 24.9 | -2.8 | 13.3 | 36.5 | 64.5* | -3.5 | FID counter DR=>79.4
Cc1ccc(NC(=O)C(C)OC(=O)Cn2[nH]c(=O)c3ccccc3c2=O)cc1 (centres undefined) | -3.0 | / | -1.2 | -7.8 | / | -1.7 | / | /
CC(/C=C1\SC(=S)N(C(C(=O)O)C(C)C)C1=O)=C\c1ccccc1 (centres undefined) | -6.5 | 36.0* | 23.5 | 17.6 | -9.6 | 12.5 | 68.5* | 27.5
Cc1cccc(CCNS(=O)(=O)c2ccc3c(c2)NC(=O)C(C)S3)c1 (centres undefined) | 7.7 | -6.2 | 3.7 | 7.5 | 2.1 | 2.3 | / | /
CCOc1cc(/C=C2/C(=O)NN(c3cccc(Cl)c3)C2=O)ccc1O | 0.5 | 36.7* | 12.9 | 1.9 | 22.6 | 98.2* | 63.7* | -3.9
CCCc1c(O)nc(SCCN(CC)CC)[nH]c1=O | -1.2 | -6.4 | -2.5 | 3.5 | 4.8 | 23.0 | / | /
O=C(NCCc1c[nH]c2ccccc12)C1CCC(=O)N(CCc2cccc(F)c2)C1 (centres undefined) | -1.5 | 1.6 | 3.8 | 7.1 | 2.4 | / | / | /
CC(C)(C)c1ccc(C(=O)NC2CCS(=O)(=O)C2)cc1 (centres undefined) | -13.4 | 1.8 | 2.2 | -2.0 | -3.5 | / | / | /
O=C(O)Cc1sc(N/N=C\c2ccncc2)nc1-c1ccccc1 | 3.4 | 54.9* | -3.9 | 6.0 | 8.6 | 47.5 | -27.1 | -1.4
COc1cccc2c1OCC(CN1CCN(Cc3ccccc3)C(CCO)C1)=C2 (centres undefined) | -6.3 | -16.9 | -2.5 | 7.9 | -1.1 | / | / | /
Cc1csc(NC(=O)CSc2nc(C(C)C)nc3ccccc23)n1 | 1.0 | 0.6 | 4.8 | 8.5 | 4.5 | / | / | /
O=C(Nc1nnc(S(=O)(=O)N2CCCCC2)s1)c1cccc(Br)c1 | 4.4 | -2.9 | 19.1 | 8.2 | -4.5 | -2.8 | / | /
COc1cc(OC)cc(C(=O)NCCS(=O)(=O)N2CCN(Cc3ccccc3)CC2)c1 | 1.1 | / | -1.4 | -8.6 | / | 5.6 | / | /
Cc1ccc(-c2cc(C(=O)O)c3cc(Br)ccc3n2)o1 | 5.8 | 38.4* | 8.5 | 15.8 | 6.5 | / | 79.0* | 8.1
CC(=O)NC(c1ccc(Cl)cc1Cl)c1ccc2cccnc2c1O (centres undefined) | / | 36.2* | / | / | 10.2 | -3.9 | 12.9 | -16.0
CO/N=C/c1ccc(N2CCN(C(=O)c3ccc(F)cc3)CC2)c([N+](=O)[O-])c1 | 2.2 | 40.5* | -10.9 | -9.6 | 3.8 | -0.5 | -16.1 | -32.2
C(=N\N1CCOCC1)/c1cccs1 | 6.4 | -3.6 | 1.9 | 9.6 | 3.5 | -1.9 | / | /
Cc1ccc2nc3c(cc(C(=O)NCC4CCCO4)c(=N)n3C3CCCC3)c(=O)n2c1 (centres undefined) | -7.4 | 14.6 | -7.5 | -7.0 | -2.2 | -4.7 | / | /
SMILES | EBNA-1 inh | NS3 helicase inh | HCV core dimer | ZTA DNA inh | PfM18AAP inh | ALR H2O2 inh | NS3 helicase cf | DNA FID counter | others
Cc1ccc(N(C(=O)c2csnn2)C(C(=O)NC2CCCC2)c2ccncc2)c(C)c1 (centres undefined) | -4.9 | 38.8* | -3.0 | -3.2 | 2.5 | -4.0 | -6.6 | -8.0
O=C(COC(=O)/C=C/c1cccc([N+](=O)[O-])c1)NCC1CCCO1 (centres undefined) | 15.7 | 48.3* | 1.0 | 2.8 | -5.2 | 11.8 | -7.4 | 3.7
Cc1ccc2c(nc3s/c(=C\c4ccc(-c5ccccc5C(=O)O)o4)c(=O)n32)c1C | 0.3 | 43.8* | 11.8 | 8.2 | 6.1 | -3.5 | 65.4* | 50.5*
COc1ccc2c(O)c(-c3c(C)cc(C)cc3C)c(=O)[nH]c2c1 | 0.4 | / | -2.8 | -13.6 | / | 3.2 | / | /
O=C(c1ccco1)N(CCC(c1ccccc1)c1ccco1)Cc1ccccc1 (centres undefined) | -5.5 | 50.3* | 41.2 | 2.9 | 4.5 | 71.0 | 21.4 | -19.5
O=C(CC(C(=O)O)c1cccc(Cl)c1Cl)c1ccccc1 (centres undefined) | -16.5 | 21.7 | -13.8 | -6.5 | 4.1 | 2.1 | / | /
Cc1ccccc1-n1c(C)cc(/C=C2/C(=N)N3C(c4ccccc4)=CSC3=NC2=O)c1C | -4.0 | 39.8* | 42.0 | 17.1 | -5.2 | -0.5 | 8.4 | -10.9
COc1ccccc1CNC(=O)COC(=O)c1cccc(S(=O)(=O)N2CCOCC2)c1 | 16.6 | / | 0.2 | 10.5 | / | ? | / | /
NC(=O)c1ccc(NC(=O)COC(=O)CCN=C2NS(=O)(=O)c3ccccc32)cc1 | / | / | / | -6.1 | / | 1.6 | / | /
Cc1cc(-n2c(C)cc(C(=O)CSc3ccc4c(c3)OCCO4)c2C)no1 | -3.3 | 37.3* | 5.0 | -13.1 | -9.6 | ? | -0.4 | -22.6
OC(COc1ccccc1Cl)CN1CCN(CC(O)COc2ccccc2Cl)CC1 (centres undefined) | 10.2 | -99.7 | -4.4 | -9.6 | -9.7 | -1.7 | / | /
CC(=O)c1ccc(N2CC(C)(C)C2=O)cc1 | 2.8 | 9.6 | -2.2 | -5.0 | 2.5 | -2.4 | / | /
CCOC(=O)c1c(S(=O)(=O)NCCc2ccc(OC)c(OC)c2)c(C)n(C)c1C | 1.3 | 39.1* | 7.6 | 13.6 | -6.6 | -0.9 | -10.5 | -19.8
CCn1cc(S(=O)(=O)N2CCc3ccccc3C2)cn1 | -21.2 | 12.4 | 2.9 | 3.5 | -5.4 | -2.7 | / | /
CCCNC(=O)COC(=O)c1ccc(S(=O)(=O)N2CCCC2)cc1 | 1.2 | 50.0* | -2.9 | 15.4 | -8.6 | -4.0 | -10.0 | -3.7
